“Also recorded” adds a separate entry of the source. Read-outs that look alike come from different tables or passages of the source.
Tests used:
S. typhimurium = details: incorporation or preincubation Ames assays, 10–3333 μg/plate; cited from earlier work
[1] = system: S. typhimurium tester strains (TA98, TA100, and TA102); test: Ames test, overall over three strains; format: cell-based, Salmonella typhimurium
S. typhimurium TA98 = test: Ames test, strain TA98; format: cell-based, Salmonella typhimurium
MCF-7 cells [2] = details: proliferative activity at 10^–7 to 10^–5 M; cited from earlier work
zebrafish embryos = details: cited from earlier work
ERβ = details: competing with E2; cited from earlier work
chicken embryo = test: Chicken embryonic assay; format: in vivo; details: egg injection, day 18
ERα = details: competing with E2; cited from earlier work
MCF-7 cells [3] = test: MCF-7 cell proliferation assay; format: cell-based, human
Procedure, shortened: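 MCF-7 cells exposed to test compound or E2 at six concentrations from 10–12 to 10–7 M in EA-free medium. Proliferation read as MTT product absorbance at 570 nm. Three independent trials, each in triplicate. % RME2 = 100 × (OD test − OD VC)/(max OD E2 − OD VC). EC50 from curve fitting. EEF = EC50 of E2/EC50 of sample. One-way ANOVA with Dunnett's test versus E2 at each concentration.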

S. typhimurium TA100 = test: Ames test, strain TA100; format: cell-based, Salmonella typhimurium
[4] = higher dose (0.5 mM: 450–500 μg/kg; E2 0.1 mM: 91 μg/kg)
[5] = lower dose (0.05 mM: 45–50 μg/kg; E2 0.01 mM: 9.1 μg/kg)
[6] = TA100 +S9, 5 × 10^–2 pmol/plate
[7] = TA100 +S9, 5 × 10^–3 pmol/plate
[8] = TA100 +S9, 5 × 10^–4 pmol/plate
[9] = TA100 +S9, 5 × 10^–5 pmol/plate
[10] = TA100 -S9, 5 × 10^–2 pmol/plate
[11] = TA100 -S9, 5 × 10^–3 pmol/plate
[12] = TA100 -S9, 5 × 10^–4 pmol/plate
[13] = TA100 -S9, 5 × 10^–5 pmol/plate
[14] = TA102 +S9, 5 × 10^–2 pmol/plate
[15] = TA102 +S9, 5 × 10^–3 pmol/plate
[16] = TA102 +S9, 5 × 10^–4 pmol/plate
[17] = TA102 +S9, 5 × 10^–5 pmol/plate
[18] = TA102 -S9, 5 × 10^–2 pmol/plate
[19] = TA102 -S9, 5 × 10^–3 pmol/plate
[20] = TA102 -S9, 5 × 10^–4 pmol/plate
[21] = TA102 -S9, 5 × 10^–5 pmol/plate

SMILES: O=c1c(-c2ccc(O)cc2)coc2cc(O)cc(O)c12 [genistein]
- mutagenic activity in Ames assays (S. typhimurium): No mutagenic activity
- Ames test outcome (signs of mutagenicity) ([1]; 5 × 10^–5 to 50 pmol/plate, with or without S9): did not significantly increase numbers at any strains and test concentrations; also recorded: did not demonstrate such a sign
- max MI value ([1]; highest MI from test range 5 × 10^–5 to 50 pmol/plate): 1.2
- MI (S. typhimurium TA98; TA98 +S9, 0.5 pmol/plate): 1.1
- number of revertants/plate (M ± SD) (S. typhimurium TA98; TA98 +S9, 0.5 pmol/plate): 26 ± 13 revertants/plate
- MI (S. typhimurium TA98; TA98 +S9, 5 pmol/plate): 1.0
- number of revertants/plate (M ± SD) (S. typhimurium TA98; TA98 +S9, 5 pmol/plate): 23 ± 14 revertants/plate
- MI (S. typhimurium TA98; TA98 +S9, 50 pmol/plate): 1.2
- number of revertants/plate (M ± SD) (S. typhimurium TA98; TA98 +S9, 50 pmol/plate): 28 ± 16 revertants/plate
- MI (S. typhimurium TA98; TA98 +S9, 5 × 10^–2 pmol/plate): 1.2
- number of revertants/plate (M ± SD) (S. typhimurium TA98; TA98 +S9, 5 × 10^–2 pmol/plate): 28 ± 5 revertants/plate
- MI (S. typhimurium TA98; TA98 +S9, 5 × 10^–3 pmol/plate): 1.2
- number of revertants/plate (M ± SD) (S. typhimurium TA98; TA98 +S9, 5 × 10^–3 pmol/plate): 28 ± 10 revertants/plate
- MI (S. typhimurium TA98; TA98 +S9, 5 × 10^–4 pmol/plate): 1.0
- number of revertants/plate (M ± SD) (S. typhimurium TA98; TA98 +S9, 5 × 10^–4 pmol/plate): 24 ± 8 revertants/plate
- MI (S. typhimurium TA98; TA98 +S9, 5 × 10^–5 pmol/plate): 0.8
- number of revertants/plate (M ± SD) (S. typhimurium TA98; TA98 +S9, 5 × 10^–5 pmol/plate): 19 ± 6 revertants/plate
- MI (S. typhimurium TA98; TA98 -S9, 0.5 pmol/plate): 0.7
- number of revertants/plate (M ± SD) (S. typhimurium TA98; TA98 -S9, 0.5 pmol/plate): 15 ± 1 revertants/plate
- MI (S. typhimurium TA98; TA98 -S9, 5 pmol/plate): 0.8
- number of revertants/plate (M ± SD) (S. typhimurium TA98; TA98 -S9, 5 pmol/plate): 18 ± 6 revertants/plate
- MI (S. typhimurium TA98; TA98 -S9, 50 pmol/plate): 0.6
- number of revertants/plate (M ± SD) (S. typhimurium TA98; TA98 -S9, 50 pmol/plate): 13 ± 4 revertants/plate
- MI (S. typhimurium TA98; TA98 -S9, 5 × 10^–2 pmol/plate): 0.7
- number of revertants/plate (M ± SD) (S. typhimurium TA98; TA98 -S9, 5 × 10^–2 pmol/plate): 16 ± 2 revertants/plate
- MI (S. typhimurium TA98; TA98 -S9, 5 × 10^–3 pmol/plate): 0.5
- number of revertants/plate (M ± SD) (S. typhimurium TA98; TA98 -S9, 5 × 10^–3 pmol/plate): 11 ± 1 revertants/plate
- MI (S. typhimurium TA98; TA98 -S9, 5 × 10^–4 pmol/plate): 0.6
- number of revertants/plate (M ± SD) (S. typhimurium TA98; TA98 -S9, 5 × 10^–4 pmol/plate): 13 ± 6 revertants/plate
- MI (S. typhimurium TA98; TA98 -S9, 5 × 10^–5 pmol/plate): 0.7
- number of revertants/plate (M ± SD) (S. typhimurium TA98; TA98 -S9, 5 × 10^–5 pmol/plate): 15 ± 4 revertants/plate
- concentration of maximum proliferative activity in MCF-7 cells (MCF-7 cells [2]): 10^–6 M
- developmental toxicity in zebrafish model (zebrafish embryos; at 1–50 μM): showing developmental toxicity
- survival rate for zebrafish embryos (zebrafish embryos; exposure at 0.025 to 0.1 mM): significantly decreased the survival rate
- binding affinity for ERβ (ERβ): 87%
- LSI (liver somatic index) (chicken embryo; [4]): 2.12 ± 0.14%
- malformation rate (chicken embryo; [4]): 0.0%
- mortality rate (chicken embryo; [4]): 50%
- number of dead chicken embryo (chicken embryo; [4]): 5
- number of malformation chicken embryo (chicken embryo; [4]): 0
- weights: embryo (chicken embryo; [4]): 23.88 ± 2.02 g
- weights: heart (chicken embryo; [4]): 0.20 ± 0.03 g
- weights: liver (chicken embryo; [4]): 0.50 ± 0.09 g
- LSI (liver somatic index) (chicken embryo; [5]): 2.05 ± 0.44%
- REEW (ratio of embryo to egg weight) (chicken embryo; [5]): 0.41 ± 0.049
- malformation rate (chicken embryo; [5]): 0.0%
- mortality rate (chicken embryo; [5]): 40.0%
- number of dead chicken embryo (chicken embryo; [5]): 4
- number of malformation chicken embryo (chicken embryo; [5]): 0
- weights: embryo (chicken embryo; [5]): 21.96 ± 0.73 g
- weights: heart (chicken embryo; [5]): 0.17 ± 0.01 g
- weights: liver (chicken embryo; [5]): 0.46 ± 0.10 g
- binding affinity for ERα (ERα): 4%
- EEF (estradiol equivalent factor) (MCF-7 cells [3]; EC50 of E2 divided by that of the test compound): 0.08
- EC50 (MCF-7 cells [3]; Homo sapiens, MCF7): 0.12 nM
- max % RME2 (MCF-7 cells [3]; highest % RME2 (relative maximum % E2) in test range 10^–12–10^–7 M): 48%
- MI (S. typhimurium TA100; TA100 +S9, 0.5 pmol/plate): 1.0
- number of revertants/plate (M ± SD) (S. typhimurium TA100; TA100 +S9, 0.5 pmol/plate): 307 ± 7 revertants/plate
- MI (S. typhimurium TA100; TA100 +S9, 5 pmol/plate): 0.9
- number of revertants/plate (M ± SD) (S. typhimurium TA100; TA100 +S9, 5 pmol/plate): 301 ± 13 revertants/plate
- MI (S. typhimurium TA100; TA100 +S9, 50 pmol/plate): 0.9
- number of revertants/plate (M ± SD) (S. typhimurium TA100; TA100 +S9, 50 pmol/plate): 296 ± 11 revertants/plate
- MI (S. typhimurium TA100; [6]): 1.0
- number of revertants/plate (M ± SD) (S. typhimurium TA100; [6]): 308 ± 8 revertants/plate
- MI (S. typhimurium TA100; [7]): 1.0
- number of revertants/plate (M ± SD) (S. typhimurium TA100; [7]): 313 ± 11 revertants/plate
- MI (S. typhimurium TA100; [8]): 0.9
- number of revertants/plate (M ± SD) (S. typhimurium TA100; [8]): 301 ± 4 revertants/plate
- MI (S. typhimurium TA100; [9]): 0.9
- number of revertants/plate (M ± SD) (S. typhimurium TA100; [9]): 294 ± 6 revertants/plate
- MI (S. typhimurium TA100; TA100 -S9, 0.5 pmol/plate): 1.0
- number of revertants/plate (M ± SD) (S. typhimurium TA100; TA100 -S9, 0.5 pmol/plate): 103 ± 10 revertants/plate
- MI (S. typhimurium TA100; TA100 -S9, 5 pmol/plate): 0.9
- number of revertants/plate (M ± SD) (S. typhimurium TA100; TA100 -S9, 5 pmol/plate): 96 ± 4 revertants/plate
- MI (S. typhimurium TA100; TA100 -S9, 50 pmol/plate): 0.8
- number of revertants/plate (M ± SD) (S. typhimurium TA100; TA100 -S9, 50 pmol/plate): 80 ± 12 revertants/plate
- MI (S. typhimurium TA100; [10]): 0.9
- number of revertants/plate (M ± SD) (S. typhimurium TA100; [10]): 97 ± 11 revertants/plate
- MI (S. typhimurium TA100; [11]): 1.0
- number of revertants/plate (M ± SD) (S. typhimurium TA100; [11]): 100 ± 11 revertants/plate
- MI (S. typhimurium TA100; [12]): 0.9
- number of revertants/plate (M ± SD) (S. typhimurium TA100; [12]): 94 ± 8 revertants/plate
- MI (S. typhimurium TA100; [13]): 1.0
- number of revertants/plate (M ± SD) (S. typhimurium TA100; [13]): 98 ± 6 revertants/plate
- MI (S. typhimurium TA102; TA102 +S9, 0.5 pmol/plate): 1.1
- number of revertants/plate (M ± SD) (S. typhimurium TA102; TA102 +S9, 0.5 pmol/plate): 336 ± 17 revertants/plate
- MI (S. typhimurium TA102; TA102 +S9, 5 pmol/plate): 1.0
- number of revertants/plate (M ± SD) (S. typhimurium TA102; TA102 +S9, 5 pmol/plate): 299 ± 4 revertants/plate
- MI (S. typhimurium TA102; TA102 +S9, 50 pmol/plate): 1.1
- number of revertants/plate (M ± SD) (S. typhimurium TA102; TA102 +S9, 50 pmol/plate): 324 ± 28 revertants/plate
- MI (S. typhimurium TA102; [14]): 1.0
- number of revertants/plate (M ± SD) (S. typhimurium TA102; [14]): 311 ± 18 revertants/plate
- MI (S. typhimurium TA102; [15]): 1.0
- number of revertants/plate (M ± SD) (S. typhimurium TA102; [15]): 312 ± 13 revertants/plate
- MI (S. typhimurium TA102; [16]): 0.9
- number of revertants/plate (M ± SD) (S. typhimurium TA102; [16]): 285 ± 10 revertants/plate
- MI (S. typhimurium TA102; [17]): 0.9
- number of revertants/plate (M ± SD) (S. typhimurium TA102; [17]): 290 ± 4 revertants/plate
- MI (S. typhimurium TA102; TA102 -S9, 0.5 pmol/plate): 1.0
- number of revertants/plate (M ± SD) (S. typhimurium TA102; TA102 -S9, 0.5 pmol/plate): 247 ± 18 revertants/plate
- MI (S. typhimurium TA102; TA102 -S9, 5 pmol/plate): 0.9
- number of revertants/plate (M ± SD) (S. typhimurium TA102; TA102 -S9, 5 pmol/plate): 240 ± 8 revertants/plate
- MI (S. typhimurium TA102; TA102 -S9, 50 pmol/plate): 0.8
- number of revertants/plate (M ± SD) (S. typhimurium TA102; TA102 -S9, 50 pmol/plate): 215 ± 27 revertants/plate
- MI (S. typhimurium TA102; [18]): 0.9
- number of revertants/plate (M ± SD) (S. typhimurium TA102; [18]): 222 ± 30 revertants/plate
- MI (S. typhimurium TA102; [19]): 0.8
- number of revertants/plate (M ± SD) (S. typhimurium TA102; [19]): 198 ± 8 revertants/plate
- MI (S. typhimurium TA102; [20]): 0.8
- number of revertants/plate (M ± SD) (S. typhimurium TA102; [20]): 196 ± 20 revertants/plate
- MI (S. typhimurium TA102; [21]): 0.8
- number of revertants/plate (M ± SD) (S. typhimurium TA102; [21]): 207 ± 5 revertants/plate

Source: PMC8851455 (ACS Omega, 2022)
